# Laboratory results from ChEMBL document CHEMBL4028818, “Tricyclic 4,4-dimethyl-3,4-dihydrochromeno[3,4-d]imidazole derivatives as microsomal prostaglandin E2 synthase-1 (mPGES-1) inhibitors: SAR and in vivo efficacy in hyperalgesia pain model” (Bioorg Med Chem Lett, 2017).
# pIC50: −log10 of the molar value.
# Tests used:
# [1] = molecular target: T1, Prostaglandin E synthase (Homo sapiens) (UniProt O14684); assay: Inhibition of recombinant human mPGES-1 expressed in CHO cells assessed as reduction in PGE2 formation at 1 uM using PGH2 a substrate preincubated for 10 mins followed by substrate addition measured after 1 min relative to control; type: cell-based
# T1 sequence (whole entry): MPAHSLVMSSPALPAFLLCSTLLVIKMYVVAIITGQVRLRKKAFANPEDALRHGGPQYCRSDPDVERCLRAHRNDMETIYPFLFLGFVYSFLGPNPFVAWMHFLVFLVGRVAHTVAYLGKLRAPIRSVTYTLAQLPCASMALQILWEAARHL
# Outline: (§1)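 mPGES-1 enzyme inhibition. % inhibition values are means of two experiments in duplicate. IC50 values were derived from graphs of at least two experiments in duplicate.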
# [2] = molecular target: T1, Prostaglandin E synthase (Homo sapiens); assay: Inhibition of recombinant human mPGES-1 expressed in CHO cells assessed as reduction in PGE2 formation at 10 uM using PGH2 a substrate preincubated for 10 mins followed by substrate addition measured after 1 min relative to control; type: cell-based; outline: as §1
# [3] = molecular target: T2, Prostaglandin G/H synthase 2 (Homo sapiens, UniProt P35354); assay: Inhibition of recombinant human N-terminal His-tagged COX2 expressed in baculovirus infected Sf21 insect cells assessed as decrease in PGE2 release using arachidonic acid as substrate preincubated for 15 mins followed by arachidonic acid addition measured after 5 mins
# T2 sequence (P35354 whole entry): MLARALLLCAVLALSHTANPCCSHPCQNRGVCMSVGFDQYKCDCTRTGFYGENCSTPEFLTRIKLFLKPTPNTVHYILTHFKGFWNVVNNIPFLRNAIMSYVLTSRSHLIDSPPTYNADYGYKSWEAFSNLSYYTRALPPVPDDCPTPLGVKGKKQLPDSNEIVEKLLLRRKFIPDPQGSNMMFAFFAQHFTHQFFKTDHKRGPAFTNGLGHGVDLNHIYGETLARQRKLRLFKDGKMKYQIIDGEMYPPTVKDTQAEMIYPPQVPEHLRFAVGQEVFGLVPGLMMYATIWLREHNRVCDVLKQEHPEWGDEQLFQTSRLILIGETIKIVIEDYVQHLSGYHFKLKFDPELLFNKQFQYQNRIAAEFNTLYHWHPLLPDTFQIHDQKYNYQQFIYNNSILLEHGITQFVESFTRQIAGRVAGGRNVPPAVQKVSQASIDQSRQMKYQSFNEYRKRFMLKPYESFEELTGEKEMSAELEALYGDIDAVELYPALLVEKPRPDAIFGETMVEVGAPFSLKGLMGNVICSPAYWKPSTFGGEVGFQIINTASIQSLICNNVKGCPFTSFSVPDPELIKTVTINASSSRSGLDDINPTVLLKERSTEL
# [4] = Metabolic stability in human liver microsomes assessed as parent compound remaining at 1 uM after 60 mins in presence of NADPH by LC/MS/MS analysis; type: ADME, microsome; details: read-out: Stability
# Outline: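 Compound at 1.0 µM was incubated with liver microsomes (1.0 mg/mL protein) at 37 °C for 60 min. Samples were analysed by LC/MS/MS as % parent remaining. Run in triplicate.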
# [5] = molecular target: CYP2C9 (Homo sapiens, UniProt P11712); assay: Inhibition of CYP2C9 in human liver microsomes at 10 uM measured after 20 mins in presence of NADPH by LC/MS/MS analysis relative to control; type: ADME
# CYP2C9, sequence (P11712 whole entry, canonical isoform): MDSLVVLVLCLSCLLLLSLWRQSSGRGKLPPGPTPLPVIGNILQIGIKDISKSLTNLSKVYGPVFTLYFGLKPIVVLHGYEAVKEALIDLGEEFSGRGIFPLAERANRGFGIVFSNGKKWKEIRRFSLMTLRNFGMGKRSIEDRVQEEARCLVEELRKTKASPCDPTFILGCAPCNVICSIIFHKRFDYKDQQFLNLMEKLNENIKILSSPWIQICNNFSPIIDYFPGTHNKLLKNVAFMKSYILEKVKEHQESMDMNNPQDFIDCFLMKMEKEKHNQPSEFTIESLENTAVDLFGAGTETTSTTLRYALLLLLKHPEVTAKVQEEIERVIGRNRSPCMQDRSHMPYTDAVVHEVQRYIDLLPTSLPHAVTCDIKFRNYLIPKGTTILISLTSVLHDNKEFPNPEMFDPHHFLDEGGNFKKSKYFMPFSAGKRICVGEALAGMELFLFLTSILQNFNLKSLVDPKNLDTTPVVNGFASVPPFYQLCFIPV
# Outline: (§2)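 CYP isoforms 1A2, 2D6, 3A4, 2C9 and 2C19 were tested at 1 and 10 µM. Results are % inhibition compared with a no-inhibitor control, run in triplicate.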
# [6] = Half life in Sprague-Dawley rat at 5 mg/kg, iv administered as single bolus dose; type: ADME, organism-based; details: in vivo
# Outline: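 Male Sprague-Dawley rats were dosed i.v. in a vehicle of 20% NMP + 20% ethanol + 60% PEG 200. T1/2, CL and Vz were derived. Values are mean ± SD, n = 3.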
# [7] = AUC (0 to 24 hrs) in Sprague-Dawley rat at 10 mg/kg, po; type: ADME, organism-based; design: dose 10 mg/kg, time < 24 hr, route oral; details: in vivo
# Outline: (§3)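 Male Sprague-Dawley rats were dosed orally as a 0.5% methylcellulose suspension. Cmax, AUC0-24, Tmax, T1/2 and %F were determined. Values are mean ± SD, n = 3.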
# [8] = Half life in Sprague-Dawley rat at 10 mg/kg, po; type: ADME, organism-based; details: in vivo; outline: as §3
# [9] = Cmax in Guinea pig at 100 mg/kg, po; type: ADME, organism-based, Cavia porcellus; design: dose 100 mg/kg, route oral; details: in vivo
# Outline: (§4)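 Single oral dose given to guinea pigs as a 0.5% methylcellulose suspension. Values are mean ± SD, n = 3.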
# [10] = AUC (0 to 24 hrs) in Guinea pig at 100 mg/kg, po; type: ADME, organism-based, Cavia porcellus; design: time < 24 hr, dose 100 mg/kg, route oral; details: in vivo; outline: as §4
# [11] = molecular target: Cytochrome P450 3A4 (Homo sapiens, UniProt P08684); assay: Inhibition of CYP3A4 in human liver microsomes at 1 uM measured after 20 mins in presence of NADPH by LC/MS/MS analysis; type: ADME; outline: as §2
# Cytochrome P450 3A4, sequence (P08684 whole entry): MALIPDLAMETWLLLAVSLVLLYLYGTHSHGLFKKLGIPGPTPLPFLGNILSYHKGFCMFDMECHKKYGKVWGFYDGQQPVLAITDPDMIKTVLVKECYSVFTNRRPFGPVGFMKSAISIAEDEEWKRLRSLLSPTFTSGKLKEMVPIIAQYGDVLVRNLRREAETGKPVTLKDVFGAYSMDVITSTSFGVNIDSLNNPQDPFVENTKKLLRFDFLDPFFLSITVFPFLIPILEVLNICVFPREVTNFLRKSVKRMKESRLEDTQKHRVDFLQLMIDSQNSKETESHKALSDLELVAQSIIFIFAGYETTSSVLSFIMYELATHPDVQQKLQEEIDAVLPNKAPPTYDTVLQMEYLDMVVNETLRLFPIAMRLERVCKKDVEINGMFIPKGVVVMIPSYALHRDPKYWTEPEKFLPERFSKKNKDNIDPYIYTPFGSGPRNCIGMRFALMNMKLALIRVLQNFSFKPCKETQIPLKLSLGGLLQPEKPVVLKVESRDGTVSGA
# [12] = Plasma concentration in Dunkin Hartley guinea pig model of LPS-induced thermal hyperalgesia pain at 200 mg/kg, po qd measured 7 hrs post dose by LC/MS/MS analysis; type: ADME, organism-based, Cavia porcellus
# Outline: (§5)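 In the guinea pig LPS thermal hyperalgesia model, plasma and CSF drug levels were measured at the pharmacodynamic time point after oral dosing. Concentrations are means of n = 8 animals per dose group.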
# [13] = Drug uptake in CSF of Dunkin Hartley guinea pig model of LPS-induced thermal hyperalgesia pain at 200 mg/kg, po qd measured 7 hrs post dose by LC/MS/MS analysis; type: ADME, organism-based, Cavia porcellus, Cerebrospinal fluid; details: read-out: Drug uptake; outline: as §5
# [14] = tested on: Cavia porcellus; assay: Analgesic activity in Dunkin Hartley guinea pig hyperalgesia pain model assessed as inhibition of LPS-induced thermal hyperalgesia at 100 mg/kg, po qd administered 4 hrs prior to LPS stimulation measured after 4.5 hrs by plantar test relative to control; type: functional
# Outline: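 LPS was injected into the guinea pig plantar to induce thermal hyperalgesia, and compound was given orally. Response is expressed as % hyperalgesia, with a saline-injected naive group as 0% and the vehicle-treated LPS group as 100%. Values are mean ± SEM, n = 8 per dose group.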
# [15] = Plasma concentration in Dunkin Hartley guinea pig model of LPS-induced thermal hyperalgesia pain at 100 mg/kg, po qd measured 7 hrs post dose by LC/MS/MS analysis; type: ADME, organism-based, Cavia porcellus; outline: as §5
# [16] = Drug uptake in CSF of Dunkin Hartley guinea pig model of LPS-induced thermal hyperalgesia pain at 100 mg/kg, po qd measured 7 hrs post dose by LC/MS/MS analysis; type: ADME, organism-based, Cavia porcellus, Cerebrospinal fluid; details: read-out: Drug uptake; outline: as §5
inhibition [1] [%],inhibition [2] [%],pIC50 [3],"remaining at 1 h, 1 µM [4] [%]","inhibition at 20 min, 10 µM [5] [%]",half-life [6] [h],AUC(0-t) at 24 h [7] [ng·h/mL],half-life [8] [h],Cmax [9] [ng/mL],AUC(0-t) at 24 h [10] [ng·h/mL],inhibition (INH) [11],concentration at 7 h [12] [µM],concentration at 7 h [13] [µM],concentration at 7 h [15] [µM],concentration at 7 h [16] [µM],Structure (SMILES),inhibition in vivo at 100 mg/kg [14] [%]
97.9,91.8,< 5.00,84,45.4,9.87,12600,11.2,803,13400,Not Active,7.5 to 7.54,0.00922,–,–,CC1(C)Oc2cc(-c3cccc(OC(F)(F)F)c3)ccc2-c2[nH]c(-c3c(F)cccc3Cl)nc21,–
–,–,5.01,76,33.3,5.5,12400,6.77,–,–,Not Active,–,–,13.8,0.00263,CC1(C)Oc2cc(C#Cc3cc(Cl)ccc3F)ccc2-c2[nH]c(-c3c(F)cccc3Cl)nc21,26
